Twelve molecules from ChEMBL document CHEMBL1157643, “SAR and molecular mechanism study of novel acylhydrazone compounds targeting HIV-1 CA” (Bioorg Med Chem, 2010) can be followed below.

Each structure is given as a SMILES string. The source made the active and inactive calls. No cut-off for these calls is given here.

Chain of Structural capsid protein (Human immunodeficiency virus 1) (Q76129 as listed by the source): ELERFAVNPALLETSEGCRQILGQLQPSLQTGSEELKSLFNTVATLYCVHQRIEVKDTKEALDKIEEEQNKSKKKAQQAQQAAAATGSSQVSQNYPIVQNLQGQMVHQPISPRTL

The first data set deals with Simian immunodeficiency virus. The data set can be described thus: Antiviral activity against SIV-induced syncytium in human CEM174 cells assessed as inhibition of virus-induced cytopathogenicity after 5 days. It counts as functional, organism-based. The conditions noted are these: CEM174, 120 h. In outline:
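CEM174 cells at 1 × 10⁵ cells/mL in 96-well format, infected with 100 TCID₅₀ SIV per well alongside serial dilutions of compound. Incubated 5 days at 37 °C, 5% CO₂, humidified. Syncytium (giant cell) formation scored microscopically. EC₅₀ = concentration protecting cells 50% against SIV cytopathogenicity.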
(In general: Protection from cytopathic effect is a common read-out in antiviral testing.)
The EC50 is the midpoint of the concentration-response curve. `COc1ccc(C(=O)N[C@H](C(=O)N/N=C/c2ccccc2)C(C)C)cc1`: the EC50 stood at 4.08 µM.

Consider `COc1ccc(C(=O)N[C@@H](Cc2c[nH]cn2)C(=O)N/N=C/c2ccc(C)cc2)cc1`, for which the EC50 turned out to be 1.55 µM.

Turning to `COc1ccc(C(=O)N[C@@H](Cc2c[nH]cn2)C(=O)N/N=C/c2ccco2)cc1`, the EC50 was 8.44 µM.

With `COc1ccc(C(=O)N[C@@H](Cc2c[nH]cn2)C(=O)N/N=C/c2ccc(O)cc2)cc1`, the half-maximal effective concentration (EC50) is 3.18 µM.

In the case of `COc1ccc(C(=O)N[C@@H](Cc2c[nH]cn2)C(=O)N/N=C/c2ccccc2)cc1`, the EC50 was 0.56 µM.

Take `COc1ccc(C(=O)N[C@H](C(=O)N/N=C/c2ccc(C)cc2)[C@H](C)O)cc1`: the EC50 is 8.17 µM.

As for `CC[C@@H](C)[C@H](NC(=O)c1ccc(OC)cc1)C(=O)N/N=C/c1ccc(O)cc1`, the concentration giving a half-maximal response (EC50) worked out at 4.15 µM.

Regarding `Cc1ccc(S(=O)(=O)C[C@@H](Cc2ccccc2)C(=O)N/N=C/c2ccc3c(c2)OCO3)cc1`, the 50% effective concentration (EC50) was 0.17 µM.

Take `COc1ccc(C(=O)N[C@H](C(=O)N/N=C/c2ccc(O)cc2)[C@@H](C)O)cc1`: the EC50 is 8.13 µM.

As for `CC[C@@H](C)[C@H](NC(=O)c1ccc(OC)cc1)C(=O)N/N=C/c1ccco1`, the EC50 is 1.7 µM.

Turning to `COc1ccc(C(=O)N[C@@H](Cc2c[nH]cn2)C(=O)N/N=C/c2ccc([N+](=O)[O-])cc2)cc1`, the EC50 is 4.4 µM.

For the molecule `COc1ccc(C(=O)N[C@H](C(=O)N/N=C/c2ccccc2)[C@H](C)O)cc1`, the half-maximal effective concentration (EC50) was determined as 0.77 µM.

System in the next data set: not listed separately
The data set can be described thus: Cytotoxicity against mock-infected human CEM174 cells after 5 days by MTT assay. The following applies: read-out: TC50. It counts as cell-based. In outline: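 Uninfected CEM174 cells handled as in the antiviral assay (1 × 10⁵ cells/mL, compound dilutions, 5 days, 37 °C, 5% CO₂). Proliferation read by MTT reduction. TC₅₀ = concentration inhibiting cell proliferation by 50%.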
(In general: Tetrazolium assays rely on reduction of a dye to a coloured formazan, in cell work by metabolically active cells.)
`COc1ccc(C(=O)N[C@H](C(=O)N/N=C/c2ccccc2)C(C)C)cc1`: the CC50 at 120 h was greater than 100 µM.

Consider `COc1ccc(C(=O)N[C@@H](Cc2c[nH]cn2)C(=O)N/N=C/c2ccc(C)cc2)cc1`, for which the CC50 at 120 h is greater than 100 µM.

`COc1ccc(C(=O)N[C@@H](Cc2c[nH]cn2)C(=O)N/N=C/c2ccco2)cc1`: the CC50 at 120 h was greater than 100 µM.

Regarding `COc1ccc(C(=O)N[C@@H](Cc2c[nH]cn2)C(=O)N/N=C/c2ccc(O)cc2)cc1`, the CC50 at 120 h is greater than 100 µM.

In the case of `COc1ccc(C(=O)N[C@@H](Cc2c[nH]cn2)C(=O)N/N=C/c2ccccc2)cc1`, the CC50 at 120 h was greater than 100 µM.

Regarding `COc1ccc(C(=O)N[C@H](C(=O)N/N=C/c2ccc(C)cc2)[C@H](C)O)cc1`, the CC50 at 120 h is greater than 100 µM.

On to `CC[C@@H](C)[C@H](NC(=O)c1ccc(OC)cc1)C(=O)N/N=C/c1ccc(O)cc1`, for which the CC50 at 120 h is greater than 100 µM.

In the case of `COc1ccc(C(=O)N[C@H](C(=O)N/N=C/c2ccc(O)cc2)[C@@H](C)O)cc1`, the CC50 at 120 h was greater than 100 µM.

Regarding `CC[C@@H](C)[C@H](NC(=O)c1ccc(OC)cc1)C(=O)N/N=C/c1ccco1`, the CC50 at 120 h was greater than 100 µM.

For `COc1ccc(C(=O)N[C@@H](Cc2c[nH]cn2)C(=O)N/N=C/c2ccc([N+](=O)[O-])cc2)cc1`, the CC50 at 120 h was greater than 100 µM.

On to `COc1ccc(C(=O)N[C@H](C(=O)N/N=C/c2ccccc2)[C@H](C)O)cc1`, for which the CC50 at 120 h was greater than 100 µM.

System in a further data set: not listed separately
The data set is described as follows: Therapeutic index, TC50 for human CEM174 cells to EC50 for SIV-induced syncytium in human CEM174 cells. It counts as cell-based. The following applies: read-out: TI. In outline: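 Ratio TC₅₀/EC₅₀. TC₅₀ comes from the MTT proliferation assay in uninfected CEM174 cells. EC₅₀ comes from microscopic scoring of syncytia in CEM174 cells infected with 100 TCID₅₀ SIV per well. Both were run over 5 days at 37 °C, 5% CO₂.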
For the molecule `COc1ccc(C(=O)N[C@H](C(=O)N/N=C/c2ccccc2)C(C)C)cc1`, the selectivity ratio was greater than 24.5.

Consider `COc1ccc(C(=O)N[C@@H](Cc2c[nH]cn2)C(=O)N/N=C/c2ccc(C)cc2)cc1`, for which the selectivity ratio was greater than 64.5.

Consider `COc1ccc(C(=O)N[C@@H](Cc2c[nH]cn2)C(=O)N/N=C/c2ccco2)cc1`, for which the selectivity ratio was greater than 11.8.

Take `COc1ccc(C(=O)N[C@@H](Cc2c[nH]cn2)C(=O)N/N=C/c2ccc(O)cc2)cc1`: the selectivity ratio was greater than 31.4.

Consider `COc1ccc(C(=O)N[C@@H](Cc2c[nH]cn2)C(=O)N/N=C/c2ccccc2)cc1`, for which the selectivity ratio was greater than 179.

Regarding `COc1ccc(C(=O)N[C@H](C(=O)N/N=C/c2ccc(C)cc2)[C@H](C)O)cc1`, the selectivity ratio was greater than 12.2.

Regarding `CC[C@@H](C)[C@H](NC(=O)c1ccc(OC)cc1)C(=O)N/N=C/c1ccc(O)cc1`, the selectivity ratio is greater than 24.1.

For `COc1ccc(C(=O)N[C@H](C(=O)N/N=C/c2ccc(O)cc2)[C@@H](C)O)cc1`, the selectivity ratio was greater than 12.3.

With `CC[C@@H](C)[C@H](NC(=O)c1ccc(OC)cc1)C(=O)N/N=C/c1ccco1`, the selectivity ratio is greater than 58.8.

Regarding `COc1ccc(C(=O)N[C@@H](Cc2c[nH]cn2)C(=O)N/N=C/c2ccc([N+](=O)[O-])cc2)cc1`, the selectivity ratio was greater than 22.7.

For `COc1ccc(C(=O)N[C@H](C(=O)N/N=C/c2ccccc2)[C@H](C)O)cc1`, the selectivity ratio is greater than 130.

Another data set addresses Structural capsid protein (Human immunodeficiency virus 1) (UniProt Q76129). The data set is described as follows: Binding affinity to HIV1 capsid protein assessed as viral capsid assembly rate at 1 mM by ultraviolet spectrophotometry (RVb= 60.56 +/- 3.77 milliOD/min).
Details: not given
`COc1ccc(C(=O)N[C@@H](Cc2c[nH]cn2)C(=O)N/N=C/c2ccc(C)cc2)cc1`: the Activity (milli optical density/minute) was 6.05.

On to `COc1ccc(C(=O)N[C@@H](Cc2c[nH]cn2)C(=O)N/N=C/c2ccco2)cc1`, for which the Activity (milli optical density/minute) worked out at 29.3.

Turning to `COc1ccc(C(=O)N[C@@H](Cc2c[nH]cn2)C(=O)N/N=C/c2ccc(O)cc2)cc1`, the Activity (milli optical density/minute) is 24.7.

In the case of `COc1ccc(C(=O)N[C@@H](Cc2c[nH]cn2)C(=O)N/N=C/c2ccccc2)cc1`, the Activity (milli optical density/minute) stood at 3.26.

For the molecule `COc1ccc(C(=O)N[C@H](C(=O)N/N=C/c2ccc(C)cc2)[C@H](C)O)cc1`, the Activity (milli optical density/minute) was 11.9.

As for `CC[C@@H](C)[C@H](NC(=O)c1ccc(OC)cc1)C(=O)N/N=C/c1ccc(O)cc1`, the Activity (milli optical density/minute) came out at 30.1.

On to `COc1ccc(C(=O)N[C@H](C(=O)N/N=C/c2ccc(O)cc2)[C@@H](C)O)cc1`, for which the Activity (milli optical density/minute) worked out at 24.9.

With `CC[C@@H](C)[C@H](NC(=O)c1ccc(OC)cc1)C(=O)N/N=C/c1ccco1`, the Activity (milli optical density/minute) was found to be 5.82.

For `COc1ccc(C(=O)N[C@@H](Cc2c[nH]cn2)C(=O)N/N=C/c2ccc([N+](=O)[O-])cc2)cc1`, the Activity (milli optical density/minute) was determined as 12.6.

On to `COc1ccc(C(=O)N[C@H](C(=O)N/N=C/c2ccccc2)[C@H](C)O)cc1`, for which the Activity (milli optical density/minute) is 21.4.

The next data set has the same target. The data set is described as follows: Binding affinity to HIV1 capsid protein assessed as inhibition of viral capsid assembly at 1 mM after 600 mins by turbidity-based ultraviolet spectrophotometry.
Details: not given
In the case of `COc1ccc(C(=O)N[C@@H](Cc2c[nH]cn2)C(=O)N/N=C/c2ccccc2)cc1`, the inhibition result is “Active”.
